Screening results as filed in PubChem BioAssay.
SIAE inh = blocks human sialic acid acetylesterase; inhibition, % at 9.66 µM; SIAE FP-Rh probe binding, fluorescence polarization; AID 1053197; 0.69% of 370,000 active; Q9HAT2;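 active = inhibition above a cutoff: mean of compounds within the control limits plus 3 SD of those, cut at about 17% in these data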;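 also: 0% = plate median of compound wells and 100% = probe without SIAE protein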
Target sequence (Q9HAT2 whole entry, looked up): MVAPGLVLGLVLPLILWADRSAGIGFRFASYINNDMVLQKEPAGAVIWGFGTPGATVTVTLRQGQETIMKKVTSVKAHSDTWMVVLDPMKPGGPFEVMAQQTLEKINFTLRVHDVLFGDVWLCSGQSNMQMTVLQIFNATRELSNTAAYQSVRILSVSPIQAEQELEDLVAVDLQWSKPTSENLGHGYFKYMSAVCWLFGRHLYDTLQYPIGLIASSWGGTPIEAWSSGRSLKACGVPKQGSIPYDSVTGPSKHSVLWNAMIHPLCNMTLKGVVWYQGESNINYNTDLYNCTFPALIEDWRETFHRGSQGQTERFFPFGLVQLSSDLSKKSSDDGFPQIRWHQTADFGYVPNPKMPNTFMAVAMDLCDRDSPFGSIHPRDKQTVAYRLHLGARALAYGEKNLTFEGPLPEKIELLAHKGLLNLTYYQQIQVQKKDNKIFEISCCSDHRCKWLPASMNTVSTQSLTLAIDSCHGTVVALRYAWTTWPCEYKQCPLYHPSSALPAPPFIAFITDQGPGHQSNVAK
mABHD4 FP = inhibitors of mouse ABHD4; purified mABHD4, FP-Rh probe fluorescence polarization; inhibition, % at 8.92 µM; 0.54% of 370,000 active; AID 720543;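 active = inhibition exceeding the mean over every tested compound plus 3 SD, cut at about 30% in these data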;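 also: 0% = plate median of compound wells and 100% = S159A mutant with DMSO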
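Material: mouse ABHD4 enzyme, wild type; Benchmarks: S159A mutant high control, sample median low control; Buffer or medium: HEPES pH 7.0, NaCl, Pluronic buffer; Signal: fluorescence polarization; Read-out: percent inhibition of probe binding, normalized to plate controls; Timing: pre-incubation 45 min, probe exposure 60 min, at 25 °C; Dosing: 8.92 µM, single dose.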
TCR CD3 inh = blocks the human TCR-CD3 interaction | AID 651800 | TAMRA-labeled TCR probe fluorescence, biochemical | 0.37% of 360,000 active | inhibition, % at 9.4 µM;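 also: recombinant mutant TCR 2C K166C tagged with TAMRA read by polarization; 0% = receptor in buffer alone and 100% = receptor with positive control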
ARNT-TACC3 inh = disruptors of human ARNT/TACC3 interaction | inhibition, % at 9.99 µM | Q9Y6A5 | AlphaScreen His-ARNT PAS-B/GST-TACC3 binding, luminescence; TACC3 fragment carries E629A point mutation | AID 623870 | 0.66% of 390,000 active;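 active = mean inhibition of replicates at least 50% and at least half of replicates each reaching 50%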;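 also: 0% = complete ARNT plus TACC3 wells and 100% = ARNT alone without TACC3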
HTRA1 inh = inhibitors of human serine peptidase HTRA1. recombinant HTRA1, FP-rhodamine activity-based probe, fluorescence polarization. inhibition, % at 5.96 µM. 0.5% of 340,000 active. AID 504803; in the data active = inhibition above about 36%;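 also: 0% = enzyme with DMSO and 100% = wells lacking enzyme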
BSA TAMRA ctr = interferes with TAMRA-BSA probe, flagging TCR-CD3 hits; shares compounds with TCR CD3 inh; TAMRA-labeled BSA probe fluorescence counterscreen; inhibition, % at 9.4 µM; 10% of 1,200 active; AID 652035; in the data active = inhibition above about 23%;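 also: 0% = buffer low control and 100% = reference high control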
TCR-CD3 inh conf = TCR-CD3 interaction inhibition, confirmation. shares compounds with TCR CD3 inh. TAMRA-labeled TCR probe fluorescence binding assay. inhibition, % at 9.4 µM. 48% of 1,200 active. AID 652036
The depositor's hits bear a star; . = no result shown; ! = not confirmed by another sample. In the library only some 1.8% were active in any assay of this set; here they are far more common. Rule as the data show it, unless noted: active = inhibition above about 19%; inactive = the rest.

SMILES | SIAE inh | mABHD4 FP | TCR CD3 inh | ARNT-TACC3 inh | HTRA1 inh | BSA TAMRA ctr | TCR-CD3 inh conf
O=C(Nc1ccc2oc(-c3cccnc3)nc2c1)c1ccc2c(c1)OCCO2 | -20 | -5 | 27* | -5 | -20 | -5 | 16
CC1=NN(c2ccccc2)C(=O)C1 | 4 | -14 | -3 | 16 | 3 | . | .
C[C@@H]1CN([C@H](C)CO)C(=O)c2cc(NC(=O)Nc3ccc(C(F)(F)F)cc3)ccc2O[C@H]1CN(C)Cc1ccc(Cl)c(Cl)c1 | -11 | -14 | 27* | -5 | -47 | 24* | 46*
C[C@H]1CN([C@@H](C)CO)C(=O)c2cc(NC(=O)C3CCCCC3)ccc2O[C@H]1CN(C)C(=O)Nc1ccc(F)cc1 | . | . | . | -22 | . | . | .
COc1ccccc1N(C)S(=O)(=O)c1ccc(C(=O)OCC(=O)c2c[nH]c3ccccc23)cc1 | -19 | -22 | 20* | -2 | -4 | 1 | 0
O=C(O)c1ccc(-n2cccc2/C=N\NC(=O)c2cc3cc(Br)ccc3o2)cc1 | -3 | -2 | 29* | 0 | -17 | -6 | 37*
Cc1nc(Cl)c2c(n1)NC1=C(O2)C(=O)CCC1 | 3 | 6 | 37* | 4 | 17 | 29* | 30*
CCC(=O)Nc1ccc2nc3c(=O)[nH]c(=S)[nH]c3nc2c1 | 1 | 7 | 29* | 42 | 16 | -3 | 28*
NC(=O)[C@H]1CC2(CC(c3cccc(NC(=O)COc4ccc(Cl)cc4)c3)=NO2)CN1C(=O)CC(c1ccccc1)c1ccccc1 (some centres not stated) | -73 | -85 | 54* | -6 | -101 | 12 | 30*
CCC(=O)N[C@H]1CC[C@H](CC(=O)NCCN2CCCCC2)O[C@@H]1CO | . | . | . | 4 | . | . | .
COc1cc(-c2csc(N3CCOCC3)n2)cc(OC)c1OC | 1 | 6 | 5 | 1 | 6 | . | .
CNC(=O)N/N=C(\N)c1ccccn1 | 6 | 4 | -4 | 44 | 5 | . | .
C[C@@H]1CN([C@@H](C)CO)C(=O)c2cc(NC(=O)Nc3ccc4c(c3)OCO4)ccc2O[C@H]1CN(C)S(=O)(=O)c1ccc(F)cc1 | 15 | 5 | -9 | 1 | -4 | . | .
C[C@@H]1CN([C@H](C)CO)C(=O)c2cccc(NC(=O)Nc3ccc4c(c3)OCO4)c2O[C@@H]1CN(C)S(=O)(=O)c1cn(C)cn1 | . | . | . | -5 | . | . | .
COc1ccc(CN(C)C[C@@H]2OCCCC[C@@H](C)Oc3ccc(NC(=O)NC(C)C)cc3C(=O)N([C@H](C)CO)C[C@H]2C)cc1 | . | . | . | -10 | . | . | .
C[C@@H]1CN([C@H](C)CO)C(=O)c2cc(NC(=O)Nc3ccc(F)cc3)ccc2O[C@@H]1CN(C)S(=O)(=O)c1cccs1 | . | . | . | -5 | . | . | .
COc1cccc(NC(=O)CC2(CC(=O)O)CCCC2)c1 | 2 | 2 | 5 | 2 | 7 | . | .
O=C(CSc1nc2ccccc2s1)Nc1ccc2c(c1)oc1ccccc12 | 7 | -10 | 24* | -7 | -15 | 0 | 3
O=C(Cc1ccccc1)N/N=C/c1cc(Br)cc(Br)c1O | 14 | 7 | 23* | 2 | 20 | -7 | 25*
Cc1ccc(NS(=O)(=O)c2ccc(C(=O)NNC(=O)c3ccccc3O)cc2)cc1 | 10 | 7 | 20* | 24 | -14 | -16 | 9
COc1cccc2c(=O)c3c(oc12)CCCC3 | 1 | 4 | -6 | . | 5 | . | .
COCCN(C(=O)COC(=O)c1cc2c(s1)CCC2)c1c(N)n(Cc2ccccc2)c(=O)[nH]c1=O | 9 | 20 | 27* | 0 | 7 | -15 | 37*
C[C@@H]1CN([C@H](C)CO)C(=O)c2cc(-c3cncnc3)cnc2O[C@@H]1CN(C)C(=O)Cc1cccnc1 | . | . | . | -3 | . | . | .
Cc1noc(C)c1NC(=O)N(C)C[C@@H]1OCCCC[C@H](C)Oc2ccc(NC(=O)C3CCCCC3)cc2C(=O)N([C@@H](C)CO)C[C@H]1C | . | . | . | 12 | . | . | .
O=C(Cn1nnc(-c2ccccc2)n1)N/N=C/c1cccc([N+](=O)[O-])c1O | -1 | 6 | 38* | 17 | . | -3 | 50*
SMILES | SIAE inh | mABHD4 FP | TCR CD3 inh | ARNT-TACC3 inh | HTRA1 inh | BSA TAMRA ctr | TCR-CD3 inh conf
CC1SC(=NC(=O)C(C)N2C(=O)c3ccccc3C2=O)NC1=O (configuration not stated) | 0 | 1 | 104* | -4 | 8 | 3 | 0
CC(OC(=O)c1ccc(NC(=O)CC#N)cc1)C(=O)NC(c1ccccc1)c1ccccc1 (configuration not stated) | -51 | -56 | 29* | -2 | -77 | 4 | 1
O=C(O)CC(C(=O)O)N1C(=O)/C(=C/c2ccc(-c3nc4ccccc4s3)o2)SC1=S (configuration not stated) | 4 | 38* | 22* | 42 | 15 | -15 | 26*
CCN(c1cccc(C)c1)C(C(=O)Nc1ccc(OC)cc1)c1cc2c(cc1[N+](=O)[O-])OCO2 (configuration not stated) | 5 | -2 | -2 | 17 | -20 | . | .
O=C(C1CC1)N1CCCCN2[C@H](CO)[C@@H](c3ccc(C#CC4CC4)cc3)[C@@H]2C1 | . | . | . | 1 | . | . | .
c1ccc(CN2CCN(c3nc(-c4ccccn4)nc4ccccc34)CC2)cc1 | 2 | -3 | 4 | -3 | 2 | . | .
Cc1cc(C(=O)N/N=C/c2cccc([N+](=O)[O-])c2O)n[nH]1 | 5 | 15 | 29* | . | 1 | -8 | 9
NC(=O)[C@@H]1CC2(CC(c3cccc(NC(=O)CC(c4ccccc4)c4ccccc4)c3)=NO2)CN1C(=O)COc1ccc(Cl)cc1 (some centres not stated) | -68 | -73 | 32* | -3 | -125 | 14 | 31*
COc1ccc(C2(C)CC(C)(C)Nc3ccccc32)cc1 (configuration not stated) | 5 | 3 | 6 | 17 | 4 | . | .
COc1ccc(-c2nn(-c3ccccc3)cc2/C=N/NC(=O)c2cccc(S(=O)(=O)Nc3ccccc3Cl)c2)cc1 | -100 | -84 | 20* | -8 | -32 | 12 | 22*
COc1ccc(NC(=O)NNC(=O)c2ccc3ccccc3c2O)c(OC)c1 | 15 | 14 | 42* | -2 | 17 | -14 | 31*
O=C(c1cn(-c2ccccc2)nc1-c1ccc(F)cc1)N1CCOCC1 | 3 | -2 | -7 | -4 | -3 | . | .
Cc1noc(C)c1NC(=O)N(C)C[C@H]1Oc2c(NC(=O)c3nc4ccccc4s3)cccc2C(=O)N([C@H](C)CO)C[C@@H]1C | . | . | . | -10 | . | . | .
C[C@@H]1CN([C@@H](C)CO)C(=O)Cc2cc(NC(=O)Nc3ccc(C(F)(F)F)cc3)ccc2O[C@@H]1CN(C)S(=O)(=O)c1ccc(Cl)cc1 | -155 | -91 | 48* | -4 | -155 | 14 | 26*
Cc1noc(C)c1NC(=O)N(C)C[C@@H]1Oc2ccc(NS(=O)(=O)c3ccccc3)cc2CC(=O)N([C@H](C)CO)C[C@H]1C | . | . | . | -4 | . | . | .
CCOc1ccc(NC(=O)CSc2nnc(-c3ccccn3)n2N)cc1 | 2 | -1 | -8 | 20 | 3 | . | .
O=C(O)c1ccc(/C=N/O)cc1 | 3 | 1 | 19* | 1 | 4 | 1 | 1
